Data set [1] concerns the target T1, Human immunodeficiency virus type 1 reverse transcriptase (Human immunodeficiency virus 1, UniProt Q72547, K103N/L100I). Put plainly: Inhibition of HIV1 reverse transcriptase L100I/K103N mutant associated RNase H domain activity assessed as reduction in internal cleavage using HTS-1 RNA/DNA duplex substrate by fluorescence assay.
The target in data set [2] is T2, Human immunodeficiency virus type 1 reverse transcriptase (Human immunodeficiency virus 1, UniProt Q72547, Y181C). Put plainly: Inhibition of HIV1 reverse transcriptase Y181C mutant polymerase activity using [3H]TTP and poly(rA)-oligo(dT)16 substrate incubated for 20 mins by liquid scintillation spectrometry. An outline of the steps:
(§1)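 HIV RT (WT or NNRTI-resistant mutant, 10 nM) added to start reaction with 10 μM [3H]-TTP and 40 nM poly(rA)-oligo(dT)16 in 50 mM Tris-HCl pH 7.4, 60 mM KCl, 5 mM MgCl2; 20 min at 37 °C. Quenched with ice-cold 10% TCA/20 mM sodium pyrophosphate, glass-fiber filtered, washed with TCA and ethanol; incorporation counted by scintillation.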

Data set [3] addresses T3, Human immunodeficiency virus type 1 reverse transcriptase (Human immunodeficiency virus 1, UniProt Q72547). Put plainly: Inhibition of HIV1 recombinant reverse transcriptase polymerase activity using [3H]TTP and poly(rA)-oligo(dT)16 substrate incubated for 20 mins by liquid scintillation spectrometry. An outline of the steps:
as §1

Data set [4] has as its target T1, Human immunodeficiency virus type 1 reverse transcriptase. Put plainly: Inhibition of HIV1 reverse transcriptase L100I/K103N mutant associated RNase H domain activity assessed as reduction in reduction in DNA 3' end directed cleavage using HTS-2 RNA/DNA duplex substrate by fluorescence assay.
In data set [5] the target is T2, Human immunodeficiency virus type 1 reverse transcriptase. Briefly: Inhibition of HIV1 reverse transcriptase Y181C mutant associated RNase H domain activity assessed as reduction in internal cleavage using HTS-1 RNA/DNA duplex substrate by fluorescence assay.
Data set [6] addresses T3, Human immunodeficiency virus type 1 reverse transcriptase. Briefly: Inhibition of HIV1 recombinant reverse transcriptase associated catalytically active RNase H domain assessed as reduction in internal cleavage using HTS-1 RNA/DNA duplex substrate by fluorescence assay.
A short description of data set [7]: Inhibition of Moloney murine leukemia virus reverse transcriptase associated RNase H pre-incubated for 10 mins before HTS-1 RNA/DNA duplex substrate addition by fluorescence assay. Put shortly: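 Preincubated 10 min at room temperature, then started with 100 nM HTS-1 duplex. IC50 at curve midpoint; duplicates, at least two experiments.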
Data set [8] addresses Human immunodeficiency virus type 1 integrase (Human immunodeficiency virus 1, UniProt Q7ZJM1). Briefly: Inhibition of HIV integrase pre-incubated for 10 mins before DNA substrate addition. An outline of the steps: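 Strand transfer assay: 1 μM HIV integrase in 10 mM HEPES pH 7.5, 10% glycerol, 10 mM MnCl2, 1 mM DTT, with compound at 0.13–100 μM final in duplicate, preincubated 10 min at 25 °C. Started with biotin/Cy5-labelled oligo duplex, run 30 min at 37 °C, stopped with EDTA. Mean ± SD from at least three experiments.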

Data set [9] concerns the target T1, Human immunodeficiency virus type 1 reverse transcriptase. Put plainly: Inhibition of HIV1 reverse transcriptase L100I/K103N mutant polymerase activity using [3H]TTP and poly(rA)-oligo(dT)16 substrate incubated for 20 mins by liquid scintillation spectrometry. Put shortly:
as §1

Data set [10] can be described thus: Inhibition of Escherichia coli RNase H pre-incubated for 10 mins before HTS-1 RNA/DNA duplex substrate addition by fluorescence assay. An outline of the steps: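 E. coli RNase H at 4 nM with 6 mM MgCl2 and inhibitor at 1, 7 or 30 μM (2% DMSO final) in 50 mM Tris pH 7.8, 50 mM NaCl. Preincubated 10 min at room temperature, then started with 100 nM HTS-1 (fluorescein/Dabcyl RNA/DNA duplex). IC50 taken at curve midpoint; duplicates, at least two independent experiments.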

For data set [11], the target named is T2, Human immunodeficiency virus type 1 reverse transcriptase. Put plainly: Inhibition of HIV1 reverse transcriptase Y181C mutant associated RNase H domain activity assessed as reduction in reduction in DNA 3' end directed cleavage using HTS-2 RNA/DNA duplex substrate by fluorescence assay.
Data set [12] in a line: Selectivity index, ratio of IC50 for HIV integrase to IC50 for HIV1 recombinant reverse transcriptase associated catalytically active RNase H-mediated domain internal cleavage activity.
The target in data set [13] is T3, Human immunodeficiency virus type 1 reverse transcriptase. Briefly: Inhibition of HIV1 recombinant reverse transcriptase associated catalytically active RNase H domain assessed as reduction in DNA 3' end directed cleavage using HTS-2 RNA/DNA duplex substrate by fluorescence assay.
For the next data set, the target named is Gag-Pol polyprotein (Moloney murine leukemia virus isolate Shinnick, UniProt P03355). Briefly: Inhibition of Moloney murine leukemia virus reverse transcriptase polymerase activity using Td100/Pd18 DNA-DNA substrate incubated for 30 mins by fluorescence assay.
The target of data set [14] is T3, Human immunodeficiency virus type 1 reverse transcriptase. Briefly: Inhibition of HIV1 recombinant reverse transcriptase associated catalytically active RNase H domain assessed as reduction in RNA 5' end directed cleavage using HTS-3 RNA/DNA duplex substrate by fluorescence assay.
For data set [15] the target is unchanged. Put plainly: Inhibition of reconstituted HIV1 RNase H using RNA/DNA duplex substrate by fluorescence assay.
Data set [16] can be described thus: Therapeutic index, ratio of CC50 for human HeLa P4/R5 cells to EC50 for HIV infected in human HeLa P4/R5 cells. It is filed as cell-based. As to conditions: read-out: Ratio CC50/EC50.
Data set [17] in a line: Toxicity against human HeLa P4/R5 cells. It is filed as cell-based.
Data set [18] relates to Human immunodeficiency virus. Put plainly: Antiviral activity against HIV infected in human HeLa P4/R5 cells pre-incubated for 16 hrs before virus infection and measured 48 hrs post virus infection by fluorescence-based beta-galactosidase detection assay. As to conditions: Human immunodeficiency virus 1, P4/R5. It is filed as functional, organism-based. An outline of the steps: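 P4R5 indicator cells (expressing CD4, CXCR4, CCR5 and an HIV LTR-driven β-galactosidase reporter) seeded at 5 × 10^3 per well in DMEM/10% FBS with puromycin (0.5 μg/mL). Drug added 16 h before HIV exposure, then 48 h further incubation. Single replication cycle; infection read by fluorescence-based β-galactosidase detection. Highest concentration tested 50 μM; values are averages of two determinations.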

What is called IC50 is the midpoint of a concentration-inhibition curve. Usually CC50 stands for the concentration giving 50% cytotoxicity. What is called EC50 is the concentration at which the effect is half-maximal. Low values mean greater potency, high ones weaker potency.

A value given as a limit tells only on which side of the number the result lay.

Human immunodeficiency virus type 1 integrase, sequence (Q7ZJM1 whole entry): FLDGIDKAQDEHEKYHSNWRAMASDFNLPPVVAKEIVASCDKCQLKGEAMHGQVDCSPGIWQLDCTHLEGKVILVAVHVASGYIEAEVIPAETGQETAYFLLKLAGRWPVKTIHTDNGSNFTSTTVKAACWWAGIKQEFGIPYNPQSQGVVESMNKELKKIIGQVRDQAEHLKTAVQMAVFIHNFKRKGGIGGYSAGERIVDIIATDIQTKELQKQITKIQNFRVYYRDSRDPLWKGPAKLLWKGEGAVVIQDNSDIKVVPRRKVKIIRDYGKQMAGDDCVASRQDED

Take `NS(=O)(=O)c1ccc(-c2ccc(Cc3ccc4c(c3)CC(=O)N(O)C4=O)cc2)cc1`: the IC50 in data set [1] was found to be 0.4 µM; in data set [2], 0.3 µM; in data set [3] it was 0.5 µM; in data set [4], 0.3 µM; in [5] it was 0.2 µM; in data set [6], 0.4 µM. Also, the IC50 in data set [7] is above 30 µM; in data set [8], 3.6 µM; in data set [9], 0.2 µM; in [10], 2.5 µM; in [11], 0.3 µM; in [13] it was 0.5 µM. Moreover, the IC50 against Gag-Pol polyprotein was found to be 2.4 µM; in data set [14], 0.5 µM; in data set [15], 0.4 µM. In data set [12], the Ratio IC50 was 9.

As for `O=C1Cc2cc(Cc3ccc(-c4ccc(F)cc4F)cc3)ccc2C(=O)N1O`, the selectivity ratio in data set [16] is above 4. Further, the IC50 in [3] is 2 µM; in [6], 1.5 µM; in data set [8] it was above 100 µM; in [13], 0.9 µM; in data set [14] it was 1.4 µM; in data set [15], 0.7 µM. The compound further registered a CC50 in data set [17] (HeLa P4/R5 cells) above 50 µM. The EC50 in [18] worked out at 13 µM.

As to `O=C1Cc2cc(Cc3ccc(C4CC4)cc3)ccc2C(=O)N1O`, the IC50 is 0.6 µM in [6]; above 30 µM in [7]; 3.8 µM in data set [8]; 0.8 µM in [13]; 0.9 µM in data set [14]; 0.9 µM in data set [15].

As for `COc1ccc(-c2ccc(Cc3ccc4c(c3)CC(=O)N(O)C4=O)cc2)cc1F`, the selectivity ratio in [16] is above 4. Besides, the IC50 in data set [3] is 1.9 µM; in data set [6] it was 2.2 µM; in data set [8], above 100 µM; in [13], 1.8 µM; in data set [14], 1.2 µM; in data set [15], 0.7 µM. In data set [17] (HeLa P4/R5 cells), this compound gave a CC50 above 50 µM. This compound also returned a 50% effective concentration (EC50) in [18] of 13 µM.

`N#Cc1ccc(-c2ccc(Cc3ccc4c(c3)CC(=O)N(O)C4=O)cc2)cc1` showed a CC50 in data set [17] (HeLa P4/R5 cells) above 50 µM. The EC50 in data set [18] was determined as 13 µM. The IC50 in [6] was 0.9 µM; in data set [7], above 30 µM; in [8] it was above 100 µM; in [10], 3.2 µM; in data set [13], 0.9 µM; in data set [14], 0.9 µM. Further, the IC50 in [15] stood at 0.5 µM.

Compound `NC(=O)c1ccc(-c2ccc(Cc3ccc4c(c3)CC(=O)N(O)C4=O)cc2)cc1` registered an IC50 in data set [15] of 1.5 µM.

As to `O=C1Cc2cc(Cc3ccccc3)ccc2C(=O)N1O`, the IC50 was 1.7 µM in data set [3]; 1.3 µM in data set [6]; above 30 µM in data set [7]; 3.8 µM in data set [8]; 6.5 µM in data set [10]; 1.4 µM in data set [13]. Also, the IC50 turned out to be 3.2 µM at Gag-Pol polyprotein, 1.1 µM in data set [14] and 1.1 µM in data set [15]. The Ratio IC50 in data set [12] came to 2.9.

As for `O=C1Cc2cc(Cc3ccc(F)cc3)ccc2C(=O)N1O`, the selectivity ratio in data set [16] is above 4. In addition, the IC50 in [3] is 2.3 µM; in data set [6] it was 1.3 µM; in data set [8] it was 36 µM; in [13] it was 0.8 µM; in data set [14] it was 1.2 µM; in [15], 0.5 µM. The CC50 in [17] (HeLa P4/R5 cells) was above 50 µM. Further, in [18], it took 13 µM to reach a half-maximal effect (EC50). Also, the Ratio IC50 in data set [12] amounted to 28.

Take `O=C1Cc2cc(Cc3ccc(-c4cccs4)cc3)ccc2C(=O)N1O`: the selectivity ratio in data set [16] is above 4. Besides, the IC50 in data set [3] is 1.5 µM; in data set [6] it was 2.7 µM; in [8] it was above 100 µM; in [13] it was 2 µM; in data set [14], 2.7 µM; in data set [15] it was 0.7 µM. The compound also yielded a cytotoxic concentration (CC50) in data set [17] (HeLa P4/R5 cells) above 50 µM. Further, the midpoint of the response in [18], the EC50, lay at 13 µM.

For `O=C1Cc2cc(Cc3ccc(Cl)cc3)ccc2C(=O)N1O`, the IC50 is above 30 µM in data set [7] and 4.4 µM in data set [8].

`O=C1Cc2cc(Cc3ccc(C(F)(F)F)cc3)ccc2C(=O)N1O`: the midpoint of cytotoxicity in data set [17] (p4/r5), the CC50, lay at 50 µM. The same compound displayed an EC50 in data set [18] of 6.2 µM. Also, the IC50 was 1.5 µM in [6]; above 30 µM in [7]; above 100 µM in data set [8]; 1.1 µM in data set [13]; 2 µM in data set [14]; 1.2 µM in [15].

As for `CS(=O)(=O)c1ccc(-c2ccc(Cc3ccc4c(c3)CC(=O)N(O)C4=O)cc2)cc1`, the IC50 in [7] is above 30 µM; in data set [10] it was 7.2 µM.

With `O=C1Cc2cc(Cc3ccc(-c4ccccc4)cc3)ccc2C(=O)N1O`, in data set [17] (p4/r5), the CC50 was determined as 50 µM. This compound also gave a 50% effective concentration (EC50) in [18] of 3 µM. Besides, the IC50 in data set [6] is 0.8 µM; in data set [7], above 30 µM; in data set [8], above 100 µM; in [10], 3.4 µM; in [13], 0.6 µM; in data set [14] it was 0.9 µM. The same compound registered an IC50 in data set [15] of 0.5 µM.

Compound `COc1ccc(-c2ccc(Cc3ccc4c(c3)CC(=O)N(O)C4=O)cc2)cc1` had a concentration for a half-maximal effect (EC50) in data set [18] of 10 µM.

For `O=C1Cc2cc(Cc3ccc(-c4ccncc4)cc3)ccc2C(=O)N1O`, the IC50 in data set [7] was above 30 µM; in data set [10] it was 4 µM; in data set [15], 0.8 µM.

In turn, `O=C1Cc2cc(Cc3ccc(-c4ccc(F)cc4)cc3)ccc2C(=O)N1O` showed an EC50 in data set [18] of 10 µM. Further, the IC50 in data set [6] is 5.4 µM; in [7], above 30 µM; in data set [8], above 100 µM; in [10], 2.9 µM; in data set [13], 4.9 µM; in data set [14], 5 µM. This compound gave a concentration for half-maximal inhibition (IC50) in data set [15] of 2.8 µM.

The values are drawn from ChEMBL document CHEMBL3414532 (J Med Chem, 2015).
